# Assay results taken from article PMC3141330 (Biochemistry, 2010).
# Where “and” joins values, the source holds several entries; their conditions need not be identical. Equal entries are not always repeated. Entries after “also recorded” stand apart in the source; their conditions may differ.
# Key:
# [1] = test system: Hsp90; test: Competition pull-down: HOP versus GST-CHIP for Hsp90; assay type: binding
# How it was run: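 GST-CHIP (10 µM) and His6-Hsp90 (10 µM), or subsets as controls, were mixed with 3–30 µM His6-HOP in 50 mM Tris pH 7.4, 10 mM NaCl, 5 mM βME. Mixtures were held on ice ~10 min, then rotated with glutathione agarose at 4°C for 1 h and washed 4×. Bound protein was eluted in SDS buffer and resolved by Coomassie SDS-PAGE.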
# [2] = test system: Hsp90; test: Control Ni-NTA pull-down of HOP by His6-Hsp90; assay type: binding; conditions: 20 µM His6-Hsp90, 20 µM HOP without His6-tag, 150 mM KCl, 3 mM MgCl2, Ni-NTA, 4°C
# [3] = test system: Hsp90; conditions: human Hsp90; ref [19]; cited from earlier work
# [4] = test system: CHIP; conditions: 'normal' non-Hsp90 inhibited cells, cycloheximide; ref [17]; cited from earlier work
# [5] = test system: HER2/neu; conditions: Hsp90 inhibition in cells; CHIP-dependent; ref [17]; cited from earlier work
# [6] = test system: Hsp70; conditions: ref [35]; cited from earlier work
# [7] = target: T1, CHIP (Homo sapiens, UniProt Q9UNE7); test: ITC: C-terminal peptides of Hsp70 or Hsp90; assay type: binding; conditions: dimer and tetramer species of CHIP, data not shown
# T1 sequence (Q9UNE7 1-303): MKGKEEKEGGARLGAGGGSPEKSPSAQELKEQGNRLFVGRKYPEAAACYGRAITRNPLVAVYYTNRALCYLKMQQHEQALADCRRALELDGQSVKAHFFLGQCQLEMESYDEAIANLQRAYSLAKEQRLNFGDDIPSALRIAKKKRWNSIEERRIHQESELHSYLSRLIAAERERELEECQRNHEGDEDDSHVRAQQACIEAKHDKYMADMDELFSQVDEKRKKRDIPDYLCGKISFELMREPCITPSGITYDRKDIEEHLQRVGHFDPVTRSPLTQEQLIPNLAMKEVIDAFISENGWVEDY
# [8] = target: T1, CHIP; assay type: biochemical; conditions: discussion summary
# How it was run: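 Reactions contained 0.091 µM human UBE1, 20 µM UbcH5c, 20 µM CHIP, 100 µM Hsp70 T13G ±188 µM model client peptide. Buffer: 50 mM Tris pH 7.4, 150 mM KCl, 10 mM NaCl, 3 mM MgCl2, 10 mM ATP, 0.1 mM βME. Preincubated 30°C ~10 min, started with 0.5 mM ubiquitin. Timed aliquots ran on Coomassie SDS-PAGE; ubiquitin per CHIP monomer fitted linearly early (slope = rate); three independent experiments, SD.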
# [9] = test system: Hsp90-dependent client proteins; conditions: CFTRΔF508 and wild-type CFTR; ref [36]; cited from earlier work
# [10] = test system: Hsp70 and Hsp90; conditions: ref [18], cited from earlier work
# [11] = test system: Hsp70 in BT474 breast cancer cells; test: Quantitative Western blot: Hsp70 in BT474 cells after 17-AAG; assay type: cell-based; conditions: BT474, 0.178 µM 17-AAG, 7 or 14 hours; ~10 µM (monomer) under normal conditions
# How it was run: (§1)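 BT474 cells, seeded overnight, were exposed to 0.178 µM test compound (Hsp90 inhibitor) for 7 or 14 h; untreated cells were harvested at 15 h. Cells were counted, then lysed in SDS buffer. Extract from 35,000 cells (Hsp70, Hsp90, HOP) or 70,000 cells (CHIP) was blotted with ECL detection against a linear purified-protein calibration series. Values were converted via cell number and a cell volume of 3.5×10⁻⁶ µl.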
# [12] = test system: Hsp90 in BT474 breast cancer cells; test: Quantitative Western blot: Hsp90 in BT474 cells after 17-AAG; assay type: cell-based; conditions: BT474, 0.178 µM 17-AAG, 7 or 14 hours; Hsp90 dimer; same as normal
# How it was run: as §1
# [13] = test system: HOP in BT474 breast cancer cells; test: Quantitative Western blot: HOP in BT474 cells after 17-AAG; assay type: cell-based; conditions: BT474, 0.178 µM 17-AAG, 7 or 14 hours; HOP monomer; same as normal
# How it was run: as §1
# [14] = test system: CHIP in BT474 breast cancer cells; test: Quantitative Western blot: CHIP in BT474 cells after 17-AAG; assay type: cell-based; conditions: BT474, 0.178 µM 17-AAG, 7 or 14 hours; CHIP monomer; constant versus normal
# How it was run: as §1
# [15] = test system: HER2 in BT474 breast cancer cells; test: Western blot: HER2 in BT474 cells after 17-AAG; assay type: cell-based; conditions: BT474, 0.178 µM 17-AAG, 7 or 14 hours; qualitative, GAPDH loading control
# [16] = test system: Hsp90; conditions: ref [32]; cited from earlier work
molecule,measurement,setting,value
Hsp70/Hsp90 organizing protein [HOP],competition with CHIP for binding to Hsp90 (in words),"[1]; 3-30 µM His6-HOP, 10 µM GST-CHIP, 10 µM His6-Hsp90, 50 mM Tris pH 7.4, 10 mM NaCl, 5 mM βME, 4°C 1 hour, glutathione agarose","CHIP does not pull-down HOP through Hsp90, but that HOP and CHIP compete for binding to Hsp90; also recorded: HOP is competing with CHIP for binding to Hsp90"
same,"binding of HOP to CHIP, control (in words)","[1]; control lanes, glutathione agarose pull-down with GST-CHIP",HOP does not bind to CHIP
same,pull-down of HOP by Hsp90 (in words),[2],the HOP and Hsp90 interaction is stable; also recorded: HOP does not bind non-specifically to the resin but binds to Hsp90
Hsp90: heat shock induced homo-dimeric molecular chaperone; recombinant His6-Hsp90β,kcat of ATP hydrolysis by Hsp90,[3],~ 0.09 min^−1
"HER2: oncoprotein, Hsp70/Hsp90 client protein",half life of HER2 in normal cells,[4],less than 1 hour
COC1=C2C[C@@H](C)C[C@H](OC)[C@H](O)[C@@H](C)/C=C(\C)[C@H](OC(N)=O)[C@@H](OC)/C=C\C=C(/C)C(=O)NC(=CC1=O)C2=O [geldanamycin],degradation of HER2/neu (in words),[5],rapid degradation of the Hsp70/Hsp90 client protein HER2/neu
Hsp70: heat shock induced monomeric molecular chaperone; recombinant His6-Hsp70,kcat for client peptide stimulated hydrolysis of ATP by Hsp70,[6],0.0017 to 0.005 s⁻¹
Carboxyl terminus of Hsc70-interacting protein [CHIP],binding of both CHIP oligomeric species to Hsp70 (in words),[7],both oligomeric species of CHIP bind Hsp70 with the same binding affinity and stoichiometry
same,rate of ubiquitination at substrate concentrations much above KM,[8],~ 0.1 ubiquitin molecules attached/CHIP monomer/minute
same,degradation of CFTR on increase in CHIP concentration (in words),[9],"leads to degradation of a cystic fibrosis causing mutant of Hsp70/Hsp90 client protein CFTR, CFTRΔF508; also recorded: also leads to degradation of wild-type CFTR"
same,effect of CHIP over-expression on Hsp70 levels (in words),[10]; over-expression of CHIP,decrease in Hsp70 levels
same,effect of CHIP on half-life of Hsp70 and Hsp90 (in words),[10],"greatly decreased the half-life of both Hsp70 and Hsp90, with degradation of Hsp70 being more pronounced"
C=CCNC1=C2C[C@@H](C)C[C@H](OC)[C@H](O)[C@@H](C)/C=C(\C)[C@H](OC(N)=O)[C@@H](OC)/C=C\C=C(/C)C(=O)NC(=CC1=O)C2=O [17-AAG],total Hsp70 cellular concentration upon 17-AAG treatment,[11],39 µM and ~ 39 µM
same,Hsp90 level upon 17-AAG treatment,[12],~ 5 µM
same,HOP level upon 17-AAG treatment,[13],~ 3 µM
same,CHIP concentration upon 17-AAG treatment,[14],~ 0.1 µM
same,HER2 levels upon 17-AAG treatment (in words),[15],decrease in HER2 levels
same,degradation of HER2/neu (in words),[5],client proteins such as the oncoprotein HER2/neu undergo rapid CHIP-dependent degradation; also recorded: rapid degradation of the Hsp70/Hsp90 client protein HER2/neu
same,binding to Hsp90 (in words),[16],binds to the ATP binding pocket and renders the chaperone unable to facilitate client protein folding process
